ChEMBL document CHEMBL2146464, “Structure-activity relationship study of nitrosopyrimidines acting as antifungal agents” (Bioorg Med Chem, 2012)
In brackets after ≈: the same amount, converted by molar mass. Activity calls are given as the source filed them. The rule behind the calls is not given here.

Assays:
Candida tropicalis [1] = assay: Antifungal activity against Candida tropicalis assessed as growth inhibition at 62.5 ug/mL by microplate reader analysis; type: functional; conditions: read-out: GI
Cryptococcus neoformans [2] = assay: Antifungal activity against Cryptococcus neoformans ATCC 32264 after 48 hrs by microplate reader analysis; type: functional; conditions: ATCC 32264, 48 h
Procedure, shortened: (§1)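 Microplate growth-inhibition assay in RPMI-1640, compound at final 250–0.98 µg/mL (DMSO ≤1%). Inoculum 1–5 × 10³ CFU/mL. Sterility and DMSO growth controls included. Percent inhibition is computed from blank-corrected OD relative to the growth control, tested in duplicate.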

Candida tropicalis [3] = assay: Antifungal activity against Candida tropicalis by microplate reader analysis; type: functional
Candida albicans [4] = assay: Antifungal activity against Candida albicans ATCC 10231 assessed as growth inhibition at 62.5 ug/mL after 24 hrs by microplate reader analysis; type: functional; conditions: ATCC 10231, 24 h, read-out: GI
Procedure, shortened: (§2)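 96-well RPMI-1640 wells with compound at final 250–0.98 µg/mL (DMSO ≤1%). Inoculum 100 µL, 1–5 × 10³ CFU/mL, 200 µL final. Each well includes growth (DMSO, no compound) and sterility controls. % inhibition = 100 − (CTW−SCW)/(GCW−SCW) × 100, run in duplicate.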

Cryptococcus neoformans [5] = assay: Antifungal activity against Cryptococcus neoformans ATCC 32264 assessed as growth inhibition at 15.6 ug/mL after 48 hrs by microplate reader analysis; type: functional; conditions: ATCC 32264, 48 h, read-out: GI; procedure, shortened: as §1
Candida albicans [6] = assay: Antifungal activity against Candida albicans ATCC 10231 assessed as growth inhibition at 250 ug/mL after 24 hrs by microplate reader analysis; type: functional; conditions: ATCC 10231, 24 h, read-out: GI; procedure, shortened: as §2
Aspergillus flavus = assay: Antifungal activity against Aspergillus flavus ATCC 9170 at 0.98 to 250 ug/mL by NCCLS broth microdilution method; type: functional, organism-based
Procedure, shortened: (§3)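 MIC by broth microdilution per NCCLS M27-A3/M38-A2 in RPMI-1640 buffered to pH 7.0 with MOPS. Twofold dilutions from 250–0.98 µg/mL, final DMSO ≤1%. Inoculum 1–5 × 10³ CFU/mL. Incubated in a moist dark chamber, 30 °C for Aspergillus and 28–30 °C for dermatophytes. Read visually when control growth allowed. Endpoint is the lowest concentration giving total inhibition of visible growth (MIC100).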

Candida albicans [7] = assay: Antifungal activity against Candida albicans ATCC 10231 assessed as growth inhibition at 31.25 ug/mL after 24 hrs by microplate reader analysis; type: functional; conditions: ATCC 10231, 24 h, read-out: GI; procedure, shortened: as §2
Cryptococcus neoformans [8] = assay: Antifungal activity against Cryptococcus neoformans ATCC 32264 assessed as growth inhibition at 250 ug/mL after 48 hrs by microplate reader analysis; type: functional; conditions: ATCC 32264, 48 h, read-out: GI; procedure, shortened: as §1
Candida albicans [9] = assay: Antifungal activity against Candida albicans ATCC 10231 assessed as growth inhibition at 125 ug/mL after 24 hrs by microplate reader analysis; type: functional; conditions: ATCC 10231, 24 h, read-out: GI; procedure, shortened: as §2
Cryptococcus neoformans [10] = assay: Antifungal activity against Cryptococcus neoformans ATCC 32264 assessed as growth inhibition at 3.9 ug/mL after 48 hrs by microplate reader analysis; type: functional; conditions: ATCC 32264, 48 h, read-out: GI; procedure, shortened: as §1
Cryptococcus neoformans [11] = assay: Antifungal activity against Cryptococcus neoformans ATCC 32264 assessed as growth inhibition at 7.8 ug/mL after 48 hrs by microplate reader analysis; type: functional; conditions: ATCC 32264, 48 h, read-out: GI; procedure, shortened: as §1
Candida albicans [12] = assay: Fungicidal activity against Candida albicans ATCC 10231 after 48 hrs by agar plate dilution method; type: functional; conditions: ATCC 10231, 48 h
Procedure, shortened: (§4)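 MFC: after the microdilution MIC, material from each clear well was plated onto RPMI-1640 agar buffered with MOPS. Plates incubated at 30 °C and read after 48 h. MFC is the lowest concentration giving total inhibition of visible growth.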

Candida tropicalis [13] = assay: Antifungal activity against Candida tropicalis assessed as growth inhibition at 7.8 ug/mL by microplate reader analysis; type: functional; conditions: read-out: GI
Candida tropicalis [14] = assay: Antifungal activity against Candida tropicalis assessed as growth inhibition at 31.25 ug/mL by microplate reader analysis; type: functional; conditions: read-out: GI
Aspergillus niger = assay: Antifungal activity against Aspergillus niger ATCC 9029 at 0.98 to 250 ug/mL by NCCLS broth microdilution method; type: functional, organism-based; procedure, shortened: as §3
Cryptococcus neoformans [15] = assay: Fungicidal activity against Cryptococcus neoformans ATCC 32264 after 48 hrs by agar plate dilution method; type: functional; conditions: ATCC 32264, 48 h; procedure, shortened: as §4
Candida albicans [16] = assay: Antifungal activity against Candida albicans ATCC 10231 assessed as growth inhibition at 7.8 ug/mL after 24 hrs by microplate reader analysis; type: functional; conditions: ATCC 10231, 24 h, read-out: GI; procedure, shortened: as §2
Aspergillus fumigatus = assay: Antifungal activity against Aspergillus fumigatus ATCC 26934 at 0.98 to 250 ug/mL by NCCLS broth microdilution method; type: functional, organism-based; procedure, shortened: as §3
Candida tropicalis [17] = assay: Antifungal activity against Candida tropicalis assessed as growth inhibition at 15.6 ug/mL by microplate reader analysis; type: functional; conditions: read-out: GI
[18] = Acute toxicity in bony fish assessed as mortality at 5 ug/mL after 96 hrs; conditions: actinopterygii; read-out: Activity
Procedure, shortened: (§5)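 Guppy (Poecilia reticulata) acute static exposure: 10 fish per concentration in 2 L wide-mouthed jars holding the test solution. Compounds were added from […] to give the final concentrations. Dead fish were counted and removed every 24 h, with general condition noted; percentage mortality was scored at 96 h. Two experiments, each in triplicate.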

Candida albicans [19] = assay: Antifungal activity against Candida albicans ATCC 10231 after 24 hrs by microplate reader analysis; type: functional; conditions: ATCC 10231, 24 h; procedure, shortened: as §2
Nannizzia gypsea [20] = assay: Fungicidal activity against Microsporum gypseum CCC 115 after 48 hrs by agar plate dilution method; type: functional; conditions: CCC 115, 48 h; procedure, shortened: as §4
Trichophyton rubrum [21] = assay: Antifungal activity against Trichophyton rubrum CCC 110 by NCCLS broth microdilution method; type: functional; conditions: read-out: MIC100; procedure, shortened: as §3
Cryptococcus neoformans [22] = assay: Antifungal activity against Cryptococcus neoformans ATCC 32264 assessed as growth inhibition at 31.25 ug/mL after 48 hrs by microplate reader analysis; type: functional; conditions: ATCC 32264, 48 h, read-out: GI; procedure, shortened: as §1
Candida albicans [23] = assay: Antifungal activity against Candida albicans ATCC 10231 after 48 hrs by NCCLS broth microdilution method; type: functional; conditions: ATCC 10231, 48 h, read-out: MIC100
Procedure, shortened: (§6)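 Yeast MIC by NCCLS M27-A3 broth microdilution in RPMI-1640 buffered to pH 7.0 with MOPS. Twofold dilutions of 250–0.98 µg/mL, final DMSO ≤1%. Inoculum 1–5 × 10³ CFU/mL. Incubated at 30 °C in a moist dark chamber. Read visually at 48 h. MIC100 is the lowest concentration with no visible growth versus drug-free control.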

Candida albicans [24] = assay: Antifungal activity against Candida albicans ATCC 10231 assessed as growth inhibition at 3.9 ug/mL after 24 hrs by microplate reader analysis; type: functional; conditions: ATCC 10231, 24 h, read-out: GI; procedure, shortened: as §2
Cryptococcus neoformans [25] = assay: Antifungal activity against Cryptococcus neoformans ATCC 32264 after 48 hrs by NCCLS broth microdilution method; type: functional; conditions: ATCC 32264, 48 h, read-out: MIC100; procedure, shortened: as §6
[26] = Acute toxicity in bony fish assessed as mortality at 35 ug/mL after 96 hrs; conditions: actinopterygii; read-out: Activity; procedure, shortened: as §5
Trichophyton rubrum [27] = assay: Fungicidal activity against Trichophyton rubrum CCC 110 after 48 hrs by agar plate dilution method; type: functional; conditions: CCC 110, 48 h
Procedure, shortened: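 Samples from each clear well of the MIC broth microdilution tray were plated onto RPMI-1640 agar buffered with MOPS. That tray had compounds twofold diluted in RPMI (pH 7.0, MOPS) from 250–0.98 µg/mL with inoculum of 1–5 × 10³ CFU/mL, incubated at 28–30 °C for dermatophytes. Plates were incubated at 30 °C and read at 48 h. MFC was taken as the lowest concentration giving total inhibition of visible growth.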

[28] = tested on: Trichophyton mentagrophytes; assay: Antifungal activity against Trichophyton mentagrophytes ATCC 9972 by NCCLS broth microdilution method; type: functional; conditions: read-out: MIC100; procedure, shortened: as §3
Candida tropicalis [29] = assay: Fungicidal activity against Candida tropicalis after 48 hrs by agar plate dilution method; type: functional; procedure, shortened: as §4
Cryptococcus neoformans [30] = assay: Antifungal activity against Cryptococcus neoformans ATCC 32264 assessed as growth inhibition at 62.5 ug/mL after 48 hrs by microplate reader analysis; type: functional; conditions: ATCC 32264, 48 h, read-out: GI; procedure, shortened: as §1
Candida tropicalis [31] = assay: Antifungal activity against Candida tropicalis assessed as growth inhibition at 3.9 ug/mL by microplate reader analysis; type: functional; conditions: read-out: GI
[32] = tested on: Trichophyton mentagrophytes; assay: Fungicidal activity against Trichophyton mentagrophytes ATCC 9972 after 48 hrs by agar plate dilution method; type: functional; conditions: ATCC 9972, 48 h; procedure, shortened: as §4
Candida albicans [33] = assay: Antifungal activity against Candida albicans ATCC 10231 assessed as growth inhibition at 15.6 ug/mL after 24 hrs by microplate reader analysis; type: functional; conditions: ATCC 10231, 24 h, read-out: GI; procedure, shortened: as §2
Cryptococcus neoformans [34] = assay: Antifungal activity against Cryptococcus neoformans ATCC 32264 assessed as growth inhibition at 125 ug/mL after 48 hrs by microplate reader analysis; type: functional; conditions: ATCC 32264, 48 h, read-out: GI; procedure, shortened: as §1
Candida tropicalis [35] = assay: Antifungal activity against Candida tropicalis after 48 hrs by NCCLS broth microdilution method; type: functional; conditions: read-out: MIC100; procedure, shortened: as §6
Candida tropicalis [36] = assay: Antifungal activity against Candida tropicalis assessed as growth inhibition at 125 ug/mL by microplate reader analysis; type: functional; conditions: read-out: GI
Nannizzia gypsea [37] = assay: Antifungal activity against Microsporum gypseum CCC 115 by NCCLS broth microdilution method; type: functional; conditions: read-out: MIC100; procedure, shortened: as §3
Candida tropicalis [38] = assay: Antifungal activity against Candida tropicalis assessed as growth inhibition at 250 ug/mL by microplate reader analysis; type: functional; conditions: read-out: GI

Structure (SMILES): COc1nc(N)c(N=O)c(Nc2ccccc2)n1
- inhibition of growth at 62.5 µg/mL (Candida tropicalis [1]): 100%
- MIC50 (Cryptococcus neoformans [2]): 1.95 µg/mL (≈ 7.95 µM)
- MIC50 (Candida tropicalis [3]): 7.8 µg/mL (≈ 31.8 µM)
- inhibition of growth at 62.5 µg/mL (Candida albicans [4]): 100%
- inhibition of growth at 15.6 µg/mL (Cryptococcus neoformans [5]): 100%
- inhibition of growth at 250 µg/mL (Candida albicans [6]): 100%
- Activity (Aspergillus flavus): inactive
- inhibition of growth at 31.25 µg/mL (Candida albicans [7]): 100%
- inhibition of growth at 250 µg/mL (Cryptococcus neoformans [8]): 100%
- inhibition of growth at 125 µg/mL (Candida albicans [9]): 100%
- inhibition of growth at 3.9 µg/mL (Cryptococcus neoformans [10]): 76.2%
- inhibition of growth at 7.8 µg/mL (Cryptococcus neoformans [11]): 91.2%
- MFC (Candida albicans [12]): 31.2 µg/mL (≈ 127 µM)
- inhibition of growth at 7.8 µg/mL (Candida tropicalis [13]): 87.2%
- inhibition of growth at 31.25 µg/mL (Candida tropicalis [14]): 100%
- Activity (Aspergillus niger): inactive
- MFC (Cryptococcus neoformans [15]): 62.5 µg/mL (≈ 255 µM)
- inhibition of growth at 7.8 µg/mL (Candida albicans [16]): 85%
- Activity (Aspergillus fumigatus): inactive
- inhibition of growth at 15.6 µg/mL (Candida tropicalis [17]): 88.2%
- mortality at 96 h, 5 ug/mL [18]: 0%
- MIC50 (Candida albicans [19]): 7.8 µg/mL (≈ 31.8 µM)
- MFC (Nannizzia gypsea [20]): 62.5 µg/mL (≈ 255 µM)
- MIC (Trichophyton rubrum [21]): 125 µg/mL (≈ 510 µM)
- inhibition of growth at 31.25 µg/mL (Cryptococcus neoformans [22]): 100%
- MIC (Candida albicans [23]): 31.2 µg/mL (≈ 127 µM)
- inhibition of growth at 3.9 µg/mL (Candida albicans [24]): 4.7%
- MIC (Cryptococcus neoformans [25]): 15.6 µg/mL (≈ 63.6 µM)
- mortality at 96 h, 35 ug/mL [26]: 0%
- MFC (Trichophyton rubrum [27]): 250 µg/mL (≈ 1020 µM)
- MIC [28]: 125 µg/mL (≈ 510 µM)
- MFC (Candida tropicalis [29]): 31.2 µg/mL (≈ 127 µM)
- inhibition of growth at 62.5 µg/mL (Cryptococcus neoformans [30]): 100%
- inhibition of growth at 3.9 µg/mL (Candida tropicalis [31]): 4.1%
- MFC [32]: 250 µg/mL (≈ 1020 µM)
- inhibition of growth at 15.6 µg/mL (Candida albicans [33]): 98.1%
- inhibition of growth at 125 µg/mL (Cryptococcus neoformans [34]): 100%
- MIC (Candida tropicalis [35]): 31.2 µg/mL (≈ 127 µM)
- inhibition of growth at 125 µg/mL (Candida tropicalis [36]): 100%
- MIC (Nannizzia gypsea [37]): 62.5 µg/mL (≈ 255 µM)
- inhibition of growth at 250 µg/mL (Candida tropicalis [38]): 100%
